The source of these data is ChEMBL document CHEMBL1129408, “Development of novel, potent, and selective dopamine reuptake inhibitors through alteration of the piperazine ring of 1-[2-(diphenylmethoxy)ethyl]-and 1-[2-[bis(4-fluorophenyl)methoxy]ethyl]-4-(3-phenylpropyl)piperazines (GBR 12935 and GBR 12909)” (J Med Chem, 1996).

Experiment [1] addresses T1, Sodium-dependent dopamine transporter (Rattus norvegicus, UniProt P23977). As to the kind of experiment: Binding affinity against dopamine transporter using radioligand as [3H]GBR 12935. Summed up:
(§1)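 DAT binding by displacement of 2 nM [3H]GBR 12935 or 0.01 nM [125I]RTI 55. Drugs were in 55.2 mM sodium phosphate buffer, pH 7.4, with 1 mg/mL BSA; radioligand was in the same buffer with chymostatin, leupeptin, EDTA and EGTA. Incubated in triplicate for 18-24 h at 4 °C to equilibrium, then filtered over polyethylenimine-presoaked GF/B filters. IC50 derived.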

The target of experiment [2] is T1, Sodium-dependent dopamine transporter. Nature of the experiment: Inhibition of dopamine DA reuptake. The essentials:
(§2)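 Uptake into synaptosomes in Krebs-phosphate buffer, pH 7.4, with ascorbic acid 1 mg/mL and pargyline 50 µM. Final tracer was 5 nM [3H]DA or 2 nM [3H]5HT. Incubated at 25 °C for 15 min (DA) or 30 min (5HT), then filtered and filter tritium counted. IC50 derived.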

The target of experiment [3] is Sodium-dependent serotonin transporter (Rattus norvegicus, UniProt P31652). Nature of the experiment: Inhibition of [3H]5-HT reuptake at rat serotonin transporter. Summed up:
as §2

In experiment [4] the target is Monoamine transporters; serotonin & dopamine (Rattus norvegicus) (UniProt P31652+P23977). Nature of the experiment: Ratio of binding affinities of Serotonin transporter vs Dopamine transporter reuptake. The format is protein assay. Summed up:
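Ratio is the IC50 for [3H]5HT reuptake over the IC50 for [3H]DA reuptake. Both were measured in synaptosomes at 25 °C: 2 nM [3H]5HT for 30 min and 5 nM [3H]DA for 15 min, in Krebs-phosphate buffer, pH 7.4, with pargyline and ascorbic acid.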

Experiment [5] deals with T1, Sodium-dependent dopamine transporter. As to the kind of experiment: Binding against Dopamine transporter using radioligand as [3H]GBR 12935.
For experiment [6] the target is unchanged. Nature of the experiment: Compound was tested for binding affinity against dopamine transporter using radioligand as [3H]-RTI 55. Summed up: as §1
The target is the same in experiment [7]. As to the kind of experiment: Compound was tested for binding against Dopamine transporter using radioligand as […].
Experiment [8] is described as follows: Ratio of receptor binding affinities of [3H]5-HT vs [125I]-RTI 55 uptake.

Sequence of Sodium-dependent serotonin transporter (P31652 whole entry): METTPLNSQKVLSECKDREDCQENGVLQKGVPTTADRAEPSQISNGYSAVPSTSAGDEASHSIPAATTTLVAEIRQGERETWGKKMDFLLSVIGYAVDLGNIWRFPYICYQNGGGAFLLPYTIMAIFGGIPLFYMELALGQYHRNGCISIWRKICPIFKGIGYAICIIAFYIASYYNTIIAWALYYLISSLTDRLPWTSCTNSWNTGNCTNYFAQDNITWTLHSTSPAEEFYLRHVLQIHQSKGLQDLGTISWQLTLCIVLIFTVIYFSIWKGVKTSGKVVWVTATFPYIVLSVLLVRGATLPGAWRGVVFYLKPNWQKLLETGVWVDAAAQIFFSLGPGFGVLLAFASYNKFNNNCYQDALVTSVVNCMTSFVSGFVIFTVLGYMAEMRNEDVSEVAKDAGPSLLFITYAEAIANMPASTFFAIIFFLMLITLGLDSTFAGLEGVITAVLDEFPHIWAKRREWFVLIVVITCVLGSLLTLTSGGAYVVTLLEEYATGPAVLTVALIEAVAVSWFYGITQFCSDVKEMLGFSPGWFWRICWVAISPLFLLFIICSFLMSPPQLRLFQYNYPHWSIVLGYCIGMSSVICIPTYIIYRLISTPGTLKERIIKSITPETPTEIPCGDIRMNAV
Sequence of Monoamine transporters; serotonin & dopamine (Rattus norvegicus) (P23977 whole entry, looked up): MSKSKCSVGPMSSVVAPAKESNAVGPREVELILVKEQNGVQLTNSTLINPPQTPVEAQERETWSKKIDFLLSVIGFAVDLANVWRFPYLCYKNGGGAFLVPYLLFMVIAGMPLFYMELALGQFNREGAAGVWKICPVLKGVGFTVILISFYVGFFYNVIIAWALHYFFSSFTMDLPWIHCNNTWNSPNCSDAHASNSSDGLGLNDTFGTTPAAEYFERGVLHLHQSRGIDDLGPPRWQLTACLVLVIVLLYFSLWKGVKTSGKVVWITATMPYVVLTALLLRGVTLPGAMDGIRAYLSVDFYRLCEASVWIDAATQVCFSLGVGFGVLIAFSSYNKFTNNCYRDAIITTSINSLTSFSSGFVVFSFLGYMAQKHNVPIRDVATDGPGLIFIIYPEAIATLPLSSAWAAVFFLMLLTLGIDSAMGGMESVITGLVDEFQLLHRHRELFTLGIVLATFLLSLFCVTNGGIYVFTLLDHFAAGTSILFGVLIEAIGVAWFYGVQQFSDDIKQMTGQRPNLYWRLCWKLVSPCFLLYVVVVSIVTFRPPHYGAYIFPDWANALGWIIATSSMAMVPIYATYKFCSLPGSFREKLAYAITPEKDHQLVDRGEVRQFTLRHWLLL
Sequence of Monoamine transporters; serotonin & dopamine (Rattus norvegicus) (P31652 whole entry, looked up): as the sequence (P31652 whole entry) above
T1 sequence (P23977 whole entry): as the sequence (P23977 whole entry, looked up) above

Turning to `c1ccc(CCCN2CCCCC(NCCOC(c3ccccc3)c3ccccc3)C2)cc1` (centres undefined), the IC50 (in general, the midpoint of a concentration-inhibition curve) in experiment [1] is 74 nM; in experiment [2], 57 nM; in experiment [3], 2860 nM. Moreover, the Ratio in experiment [4] turned out to be 50.

Consider `c1ccc(C(OCCN2CCCNCC2)c2ccccc2)cc1`, for which the concentration for half-maximal inhibition (IC50) turned out to be 1360 nM in experiment [1], 651 nM in experiment [2] and 14300 nM in experiment [3]. In addition, the Ratio in experiment [4] worked out at 22.

In the case of `C[C@@H]1CN(CCOC(c2ccccc2)c2ccccc2)[C@@H](C)CN1C/C=C/c1ccccc1`, the IC50 in experiment [1] is 103 nM; in experiment [2], 20 nM; in experiment [3], 2680 nM. Besides, in experiment [4], the Ratio is 134.

In the case of `C[C@@H]1CN(CCOC(c2ccc(F)cc2)c2ccc(F)cc2)[C@@H](C)CN1C/C=C/c1ccccc1`, the results for the IC50 in experiment [2], in experiment [5] and in experiment [3] were 28 nM, 23 nM and 1180 nM, respectively. The Ratio in experiment [4] stood at 42.

As to `C[C@@H]1CN(CCOC(c2ccc(F)cc2)c2ccc(F)cc2)[C@@H](C)CN1`, the IC50 in experiment [1] came out at 106 nM; in experiment [2], 30 nM; in experiment [6] it was 44 nM; in experiment [3], 8940 nM. Also, in experiment [4], the Ratio was found to be 298.

`C[C@@H]1CN(CCOC(c2ccccc2)c2ccccc2)[C@@H](C)CN1CCOC(c1ccccc1)c1ccccc1`: the 50% inhibitory concentration (IC50) in experiment [1] came out at 33 nM; in experiment [2], 35 nM; in experiment [3] it was 6220 nM. In experiment [4], the Ratio was determined as 1.1.

Regarding `CC1(C)CN(CCCc2ccccc2)CCN(CCOC(c2ccccc2)c2ccccc2)C1`, the half-maximal inhibitory concentration (IC50) worked out at 286 nM in experiment [1], 87 nM in experiment [2] and 3150 nM in experiment [3]. The Ratio in experiment [4] is 36.

Turning to `c1ccc(CCCNC2CCCCN(CCOC(c3ccccc3)c3ccccc3)C2)cc1` (centres undefined), the IC50 was 20 nM in experiment [1], 9.3 nM in experiment [2] and 1480 nM in experiment [3]. For the same compound, the Ratio in experiment [4] was 159.

Take `C[C@@H]1CN(CCOC(c2ccc(F)cc2)c2ccc(F)cc2)[C@@H](C)CN1CCOC(c1ccc(F)cc1)c1ccc(F)cc1`: the 50% inhibitory concentration (IC50) was found to be 36 nM in experiment [1], 86 nM in experiment [2] and 4240 nM in experiment [3]. Moreover, the Ratio in experiment [4] turned out to be 2.4.

`c1ccc(CCCN2CCNCC2)cc1`: the IC50 is greater than 30000 nM in experiment [2], greater than 30000 nM in experiment [5] and 361 nM in experiment [3].

For the compound `c1ccc(CCCN2CCN(CCCc3ccccc3)CC2)cc1`, the half-maximal inhibitory concentration (IC50) in experiment [2] was determined as 1640 nM; in experiment [5], 7760 nM; in experiment [3], 1340 nM. The Ratio in experiment [4] was 0.2.

On to `C[C@@H]1CN(CCCc2ccccc2)[C@@H](C)CN1CCCc1ccccc1`, for which the IC50 in experiment [1] came out at 9940 nM; in experiment [2], 1330 nM; in experiment [3] it was 2530 nM. Further, in experiment [4], the Ratio turned out to be 0.1.

In the case of `CN(CCCc1ccccc1)CCN(C)CCOC(c1ccccc1)c1ccccc1`, the IC50 came to 27 nM in experiment [1] and 2450 nM in experiment [3].

Take `c1ccc(CCCN2CCCN(CCOC(c3ccccc3)c3ccccc3)CC2)cc1`: the results for the IC50 in experiment [1], in experiment [2] and in experiment [3] were 7.9 nM, 7.2 nM and 34100 nM, respectively. The Ratio in experiment [4] came to 4740.

Regarding `Oc1cccc(CCCNC[C@@H]2CCCN2CCOC(c2ccccc2)c2ccccc2)c1`, the IC50 in experiment [1] was 222 nM; in experiment [2], 31 nM; in experiment [3], 857 nM. Further, in experiment [4], the Ratio turned out to be 28.

Turning to `c1ccc(CCCNC[C@@H]2CCCN2CCOC(c2ccccc2)c2ccccc2)cc1`, the IC50 was determined as 5.1 nM in experiment [1], 0.7 nM in experiment [2] and 986 nM in experiment [3]. Besides, the Ratio in experiment [4] came to 1410.

Consider `c1ccc(C(OCCN2CCN(CCOC(c3ccccc3)c3ccccc3)CC2)c2ccccc2)cc1`, for which the IC50 was 1.6 nM in experiment [7], 12 nM in experiment [2], 9.3 nM in experiment [5] and 1710 nM in experiment [3]. Moreover, the Ratio in experiment [4] stood at 1.3; in experiment [8] it was 7.5.

As to `Fc1ccc(C(OCCN2CCCN(CCCc3ccccc3)CC2)c2ccc(F)cc2)cc1`, the 50% inhibitory concentration (IC50) amounted to 3.4 nM in experiment [2], 4.4 nM in experiment [5] and 112 nM in experiment [3]. The Ratio in experiment [4] turned out to be 33.

Take `CNCCN(C)CCOC(c1ccccc1)c1ccccc1`: the 50% inhibitory concentration (IC50) is 834 nM in experiment [1], 545 nM in experiment [2] and greater than 10000 nM in experiment [3].

`Fc1ccc(C(OCCN2CCC[C@H]2CNCCCc2ccccc2)c2ccc(F)cc2)cc1`: the results for the concentration for half-maximal inhibition (IC50) in experiment [2], in experiment [5] and in experiment [3] were 29 nM, 104 nM and 20100 nM, respectively. Besides, the Ratio in experiment [4] came out at 693.

For the compound `CC(C)(CNCCCc1ccccc1)CNCCOC(c1ccccc1)c1ccccc1`, the IC50 was 169 nM in experiment [1], 83 nM in experiment [2] and 1890 nM in experiment [3]. Besides, the Ratio in experiment [4] was determined as 23.

With `c1ccc(CCCN2CCCCN(CCOC(c3ccccc3)c3ccccc3)CC2)cc1`, the IC50 was 864 nM in experiment [1], 93 nM in experiment [2] and 1590 nM in experiment [3]. The Ratio in experiment [4] amounted to 17.

`Fc1ccc(C(OCCN2CCN(CCOC(c3ccc(F)cc3)c3ccc(F)cc3)CC2)c2ccc(F)cc2)cc1`: the IC50 in experiment [7] amounted to 1.1 nM; in experiment [2] it was 40 nM; in experiment [5] it was 7.3 nM; in experiment [3], 278 nM. Moreover, the values for the Ratio in experiment [4] and in experiment [8] were 5.5 and 36.4, respectively.

For `CC(C)(CN)CNCCOC(c1ccccc1)c1ccccc1`, the values for the IC50 in experiment [1], in experiment [2] and in experiment [3] were 1460 nM, 453 nM and greater than 10000 nM, respectively.

As for `C[C@@H]1CN(CCCc2ccccc2)[C@@H](C)CN1`, the concentration for half-maximal inhibition (IC50) was greater than 30000 nM in experiment [2], greater than 30000 nM in experiment [5] and 12200 nM in experiment [3].

As for `C[C@@H]1CN(CCOC(c2ccccc2)c2ccccc2)[C@@H](C)CN1CCCc1ccccc1`, the IC50 in experiment [5] was found to be 21 nM; in experiment [3], 1730 nM.

In the case of `C(=C\c1ccccc1)/CN1CCCN(CCOC(c2ccccc2)c2ccccc2)CC1`, the values for the 50% inhibitory concentration (IC50) in experiment [1], in experiment [2] and in experiment [3] were 8.6 nM, 0.6 nM and 503 nM, respectively. For the same compound, the Ratio in experiment [4] amounted to 838.

As to `c1ccc(CCCNC[C@H]2CCCN2CCOC(c2ccccc2)c2ccccc2)cc1`, the IC50 in experiment [1] turned out to be 747 nM; in experiment [2] it was 127 nM; in experiment [3], 3210 nM. In addition, the Ratio in experiment [4] is 25.

As to `C[C@@H]1CN(CCOC(c2ccccc2)c2ccccc2)[C@@H](C)CN1`, the half-maximal inhibitory concentration (IC50) was 1000 nM in experiment [1], 138 nM in experiment [2] and 25300 nM in experiment [3]. For the same compound, the Ratio in experiment [4] amounted to 183.

As for `Fc1ccc(C(OCCN2CCNCC2)c2ccc(F)cc2)cc1`, the results for the concentration for half-maximal inhibition (IC50) in experiment [2], in experiment [5] and in experiment [3] were 71 nM, 104 nM and 1400 nM, respectively. Also, the Ratio in experiment [4] stood at 0.7.

On to `c1ccc(CCCNCCCCNCCOC(c2ccccc2)c2ccccc2)cc1`, for which the IC50 in experiment [2] came to 35 nM; in experiment [5] it was 80 nM; in experiment [3] it was 376 nM. The Ratio in experiment [4] came to 11.

As for `Fc1ccc(C(OCCN2CCCN(C/C=C/c3ccccc3)CC2)c2ccc(F)cc2)cc1`, the IC50 in experiment [2] worked out at 3.4 nM; in experiment [5] it was 2.6 nM; in experiment [3] it was 234 nM. For the same compound, the Ratio in experiment [4] came to 69.

Consider `c1ccc(C(OCCN2CCNCC2)c2ccccc2)cc1`, for which the figures for the IC50 in experiment [1], in experiment [2] and in experiment [3] were 110 nM, 124 nM and 9570 nM, respectively. Further, in experiment [4], the Ratio came out at 1.1.

Regarding `Fc1ccc(C(OCCN2CCCNCC2)c2ccc(F)cc2)cc1`, the results for the concentration for half-maximal inhibition (IC50) in experiment [1], in experiment [2] and in experiment [3] were 143 nM, 17 nM and 2080 nM, respectively. Besides, the Ratio in experiment [4] is 122.

Regarding `NCCCCNCCOC(c1ccccc1)c1ccccc1`, the IC50 was found to be 9780 nM in experiment [1] and 6830 nM in experiment [3].

Take `C[C@@H]1CN(CCOC(c2ccc(F)cc2)c2ccc(F)cc2)[C@@H](C)CN1CCCc1ccccc1`: the values for the IC50 in experiment [2], in experiment [5] and in experiment [3] were 15 nM, 40 nM and 459 nM, respectively. In experiment [4], the Ratio came out at 31.
